ChEMBL document CHEMBL4316635, “Synthesis, Structure Revision, and Cytotoxicity of Nocarbenzoxazole G” (J Nat Prod, 2019)

Experiments:
HepG2 = assay: Cytotoxicity in human HepG2 cells assessed as reduction in cell viability incubated for 48 hrs by CCK8 assay; assay type: functional, cell-based; conditions: HepG2, 48 h
Procedure, shortened: (§1)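 Exponentially growing cells, routinely kept in DMEM or RPMI1640 (line-dependent) with 10% FBS, penicillin/streptomycin at 37 °C and 5% CO₂, were seeded at 1.0 × 10⁴ cells/well in triplicate. The next day they were treated at 1.25–20 μM for 48 h. CCK-8 reagent was then added for 1 h and absorbance read at 450 nm. Controls received medium with 0.5% (v/v) DMSO.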

Hep 3B2 = assay: Cytotoxicity in human Hep3B cells assessed as reduction in cell viability incubated for 48 hrs by CCK8 assay; assay type: functional, cell-based; procedure, shortened: as §1
HeLa = assay: Cytotoxicity in human HeLa cells assessed as reduction in cell viability incubated for 48 hrs by CCK8 assay; assay type: functional, cell-based; procedure, shortened: as §1
MDA-MB-231 = assay: Cytotoxicity in human MDA-MB-231 cells assessed as reduction in cell viability incubated for 48 hrs by CCK8 assay; assay type: functional, cell-based; conditions: MDA-MB-231, 48 h; procedure, shortened: as §1
MCF7 = assay: Cytotoxicity in human MCF7 cells assessed as reduction in cell viability incubated for 48 hrs by CCK8 assay; assay type: functional, cell-based; conditions: MCF7, 48 h; procedure, shortened: as §1
T98G = assay: Cytotoxicity in human T98G cells assessed as reduction in cell viability incubated for 48 hrs by CCK8 assay; assay type: cell-based; procedure, shortened: as §1

OCc1ccc2oc(-c3ccc(O)cc3)nc2c1 was tested, and the IC50 (HepG2) was > 20 µM, the IC50 (Hep 3B2) was > 20 µM and the IC50 (HeLa) was 4.7 µM. The IC50 (MDA-MB-231) was > 20 µM, the IC50 (MCF7) was > 20 µM and the IC50 (T98G) was > 20 µM.

With COc1cc(O)ccc1-c1nc2cc(CO)ccc2o1 the IC50 (HepG2) was > 20 µM, the IC50 (Hep 3B2) was > 20 µM and the IC50 (HeLa) was 2.9 µM. The IC50 (MDA-MB-231) was > 20 µM, the IC50 (MCF7) was > 20 µM and the IC50 (T98G) was > 20 µM.

With Cc1cc(-c2nc3cc(CO)ccc3o2)cc(C)c1N the IC50 (HepG2) was > 20 µM, the IC50 (Hep 3B2) was > 20 µM and the IC50 (HeLa) was 19 µM. For the same compound, the IC50 (MDA-MB-231) was > 20 µM, the IC50 (MCF7) was > 20 µM and the IC50 (T98G) was > 20 µM.

For COc1cc(-c2nc3cc(CO)ccc3o2)ccc1O, the IC50 (HepG2) was > 20 µM, the IC50 (Hep 3B2) was > 20 µM and the IC50 (HeLa) was 5.7 µM. For the same compound, the IC50 (MDA-MB-231) was > 20 µM, the IC50 (MCF7) was > 20 µM and the IC50 (T98G) was > 20 µM.

OCc1ccc2oc(-c3ccc(O)c(Cl)c3)nc2c1 was tested, and the IC50 (HepG2) was > 20 µM, the IC50 (Hep 3B2) was > 20 µM and the IC50 (HeLa) was 11 µM. The IC50 (MDA-MB-231) was > 20 µM, the IC50 (MCF7) was > 20 µM and the IC50 (T98G) was > 20 µM.

For OCc1ccc2oc(-c3ccc4[nH]ccc4c3)nc2c1, the IC50 (HepG2) was > 20 µM, the IC50 (Hep 3B2) was > 20 µM and the IC50 (HeLa) was 8.9 µM. The IC50 (MDA-MB-231) was > 20 µM, the IC50 (MCF7) was > 20 µM and the IC50 (T98G) was > 20 µM.

For OCc1ccc2oc(-c3ccc4cc(O)ccc4c3)nc2c1, the IC50 (HepG2) was > 20 µM, the IC50 (Hep 3B2) was > 20 µM and the IC50 (HeLa) was 0.56 µM. For the same compound, the IC50 (MDA-MB-231) was > 20 µM, the IC50 (MCF7) was > 20 µM and the IC50 (T98G) was > 20 µM.

OCc1ccc2oc(-c3ccc(Cl)cc3)nc2c1 was tested, and the IC50 (HepG2) was > 20 µM, the IC50 (Hep 3B2) was > 20 µM and the IC50 (HeLa) was 16 µM. The IC50 (MDA-MB-231) was > 20 µM, the IC50 (MCF7) was > 20 µM and the IC50 (T98G) was > 20 µM.
